Compound activity as filed in PubChem BioAssay.
This is a sample that favours compounds with a hit; in the whole collection about 2.3% have one here.
MC4R antag cAMP: human MC4R antagonism in cAMP assay | P32245 | MC4R-expressing cells, MTII-stimulated cAMP, LANCE TR-FRET | inhibition, % at 6.5 µM | actives 0.48% (n = 360,000);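 active = inhibition above its plate's cutoff, the mean of tested wells on that plate plus 3 SD, cut at about 29% in these data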;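 note: 0% = Melanotan II alone and 100% = Melanotan II plus saturating MCL0020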
Target sequence (P32245 whole entry, looked up): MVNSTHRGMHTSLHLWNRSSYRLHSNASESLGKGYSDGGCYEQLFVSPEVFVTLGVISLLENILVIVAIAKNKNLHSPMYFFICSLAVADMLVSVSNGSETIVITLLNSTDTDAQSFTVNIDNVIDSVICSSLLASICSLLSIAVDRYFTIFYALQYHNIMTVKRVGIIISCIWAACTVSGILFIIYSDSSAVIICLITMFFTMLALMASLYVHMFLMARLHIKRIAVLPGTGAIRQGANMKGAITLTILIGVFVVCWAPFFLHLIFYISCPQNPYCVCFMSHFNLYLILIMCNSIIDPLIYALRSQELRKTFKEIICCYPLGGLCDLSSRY
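System: U2OS cells stably expressing human melanocortin 4 receptor (MC4R). Reagent: Melanotan II challenge after compound preincubation. Doses: 6.5 µM. Times: 30-min compound, 1-h challenge, 1-h detection, room temperature. Measured by: TR-FRET with Eu-cAMP and labeled anti-cAMP, 671 nm. Replicates: singlicate.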
MsrA inhibitor: inhibits bovine methionine sulfoxide reductase A; purified bovine MsrA, absorbance read-out; inhibition, % at 15.5 µM; actives 0.75% (n = 360,000); in the data active = inhibition above about 4.5%;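 note: 0% = vehicle wells with enzyme and 100% = reference inhibitor wells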
bovine MsrA act: activators of bovine methionine sulfoxide reductase A; activation, % at 10.6 µM; purified bovine MsrA, absorbance read-out; actives 0.3% (n = 360,000); in the data active = activation above about 7.5%;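 note: 0% = vehicle and 100% = reference activator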
MC4R ag barr: human MC4R agonism via beta-arrestin; actives 0.98% (n = 360,000); U2OS MC4R beta-arrestin complementation, luminescence; percent of melanotan II response, DMSO zero; AID 540308; activation, % at 8.9 µM; P32245;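 active = activation above a per-plate cutoff, the mean activation of sample wells on that plate plus 3 SD, cut at about 8% in these data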
cAMP nonselect: U2OS forskolin cAMP inhibition counter-screen; shares compounds with MC4R antag cAMP; parental U2OS, LANCE TR-FRET; inhibition, % at 6.5 µM; actives 26% (n = 1,600);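 active = mean inhibition over triplicates above the low-control well mean plus 3 SD, set per campaign, cut at about 13% in these data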;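 note: signal is single emission at 671 nm which falls as cellular cAMP rises; 0% = forskolin-stimulated wells and 100% = buffer without forskolin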
MC4R cAMP antag: human MC4R cAMP antagonism confirmation; shares compounds with MC4R antag cAMP; actives 27% (n = 1,600); MC4R-expressing cells, MTII-stimulated cAMP, TR-FRET; inhibition, % at 6.5 µM; in the data active = inhibition above about 29%;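 note: 0% = agonist stimulated wells alone and 100% = agonist stimulated wells plus saturating reference antagonist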
An asterisk follows results filed as active; / = no result shown.

SMILES	MC4R antag cAMP	MsrA inhibitor	bovine MsrA act	MC4R ag barr	others
CC(N)Cc1ccc(O)cc1 (centres undefined)	/	-1	/	/
CCOc1ccc2nc(N=Nc3c(O)[nH]c(=S)[nH]c3=O)sc2c1	0	0	-5	-5
O=C1NC(=O)N(c2cccc(Cl)c2)C(=O)/C1=C\c1ccc(Sc2nc3ccccc3[nH]2)o1	24	1	-5	-2
COc1cc(/C=C(/C)[N+](=O)[O-])ccc1OCc1ccccc1Cl	32*	/	-6	-5
CC(=O)OC1CC[C@]2(C#N)[C@H]3CC[C@]4(C)[C@H](C5C=CC(=O)O5)CCC4(O)C3CCC2(O)C1 (some centres undefined)	15	-1	-3	14*
O=c1[nH]c(=O)n(C2CCCCCC2)c(O)c1C=NCC1CCCO1 (centres undefined)	9	0	-2	1
O=C1NC(=O)N(CCc2ccc(F)cc2)C(=O)/C1=C/c1cccs1	-14	3	-14	1
CN(C)c1ccc(C(=O)N/N=C/C23CC[C@@H](O)CC2(O)CC[C@@H]2[C@@H]3CCC3(C)C(C4=CC(=O)OC4)CCC23O)cc1 (some centres undefined)	-7	0	-5	14*
CC(=O)C1C2c3ccccc3OC1(C)N=c1s/c(=C/c3cnn(C)c3)c(=O)n12 (centres undefined)	-7	8.1*	-4	1
COc1ccc(Cn2c(O)c(/C=N/NC(=O)c3ccccc3)c(=O)[nH]c2=O)cc1	-2	4.5*	-8	0
O=[N+]([O-])c1ccc(NCCCN2CCOCC2)nc1	-2	4.6*	-10	0
COC(=O)CC(=O)c1ccc2c(c1)OCO2	7	0	-2	2
O=C(N/N=C/c1c(O)n(Cc2ccccc2)c(=O)[nH]c1=O)c1ccccc1O	-9	4.6*	-8	-2
O=C(NN=Cc1ccc(N(CCCl)CCCl)cc1Cl)c1cccnc1	-3	2	-3	-1
COc1ccc(C(=O)O)cc1OC	0	0	-1	-1
Cc1ccc(-n2c(O)c(C=NCCN3CCNCC3)c(=O)[nH]c2=S)cc1	17	4.6*	-2	0
O=C(NCCN1CCOCC1)c1ccc(Cl)nc1	-1	0	-4	-1
Cc1cc(-c2ccccc2)cc(-c2ccccc2)[n+]1CCc1ccccc1	3	1	-2	-1
C[C@@H]1O[C@@H](O[C@@H]2C=C3CC[C@@H]4C(CC[C@]5(C)[C@@H](c6ccc(=O)oc6)CC[C@]45O)[C@@]3(C)CC2)[C@H](O)[C@H](O)[C@H]1O (some centres undefined)	11	0	-3	38*
COC(=O)C(O)(c1c(C)[nH]n(-c2ccccc2)c1=O)C(F)(F)F (centres undefined)	-4	1	-14	1
COc1ccc(C=C2C(=O)NC(=S)NC2=O)cc1OC	-6	0	-2	-1
CC(=O)[C@@]1(O)CC[C@H]2[C@@H]3CC=C4C[C@@H](O)CC[C@]4(C)[C@H]3CC[C@@]21C	5	-2	-3	-1
COc1ccccc1-n1c(-c2ccccc2Cl)nc2ccccc2c1=O	18	1	-1	0
O=C(O)c1cc[c]([Hg][Cl])cc1	70*	/	-12	-2
COC(=O)C1=C(c2ccc(S(C)(=O)=O)cc2)C[C@@H]2CC[C@H]1N2C(=O)NC(C)C	0	0	-3	-2
C[C@@H]1O[C@@H](O[C@@H]2C=C3CCC4C(CC[C@]5(C)[C@@H](c6ccc(=O)oc6)CC[C@]45O)[C@@]3(C)CC2)[C@H](O)[C@H](O)[C@H]1O (some centres undefined)	3	0	-9	25*
O=C1NC(=O)N(c2ccccc2)C(=O)/C1=C/c1ccc(Sc2ccccc2)o1	29*	/	-3	-2	cAMP nonselect=18*;MC4R cAMP antag=6
CCN1CCN(Cc2cc(OC)c(OC)cc2[N+](=O)[O-])CC1	/	3	/	/
ClCCN(CCCl)c1ccc(C=Cc2ccncn2)cc1	-7	1	-5	2
CC(C)CC(=O)NC(Oc1ccc(Cl)cc1)C(Cl)(Cl)Cl (centres undefined)	12	0	-2	8.5*
